Reference: ChEMBL document CHEMBL4433220, “Identification of the 2-Benzoxazol-2-yl-phenol Scaffold as New Hit for JMJD3 Inhibition” (ACS Med Chem Lett, 2019)
Each block holds one compound with its values, some of them ahead of it. Active and inactive are the calls of the source. The rule behind the calls is not given here.

Assays:
A-375 [1] = test: Cell cycle arrest in human A375 cells assessed as accumulation at G1 phase at 20 uM incubated for 24 hrs by propidium iodide staining-based flow cytometry (reference value: 59.63%); format: functional
How it was run: (§1)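 A375 melanoma cells exposed to compound at 1, 5, 10, 20, 40, 80 or 100 μM for 24 h. Cells were collected, fixed in iced 70% ethanol for 2 h and stained with propidium iodide. Cell-cycle distribution was read by flow cytometry, n = 3. […]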

A-375 [2] = test: Cell cycle arrest in human A375 cells assessed as accumulation at S phase at 40 uM incubated for 24 hrs by propidium iodide staining-based flow cytometry (reference value: 29.56%); format: functional; how it was run: as §1
A-375 [3] = test: Cell cycle arrest in human A375 cells assessed as accumulation at G2/M phase at 100 uM incubated for 24 hrs by propidium iodide staining-based flow cytometry (reference value: 10.81%); format: functional; how it was run: as §1
A-375 [4] = test: Cell cycle arrest in human A375 cells assessed as accumulation at G1 phase at 100 uM incubated for 24 hrs by propidium iodide staining-based flow cytometry (reference value: 59.63%); format: functional; how it was run: as §1
[5] = biological target: Lysine-specific demethylase 6A (Homo sapiens, UniProt O15550); test: Inhibition of UTX (unknown origin) using histone H3 peptide as substrate incubated for 30 mins followed by substrate addition by AlphaScreen assay
A-375 [6] = test: Cell cycle arrest in human A375 cells assessed as accumulation at S phase at 100 uM incubated for 24 hrs by propidium iodide staining-based flow cytometry (reference value: 29.56%); format: functional; how it was run: as §1
A-375 [7] = test: Cell cycle arrest in human A375 cells assessed as accumulation at S phase at 80 uM incubated for 24 hrs by propidium iodide staining-based flow cytometry (reference value: 29.56%); format: functional; how it was run: as §1
[8] = biological target: T1, Lysine-specific demethylase 6B (Homo sapiens, UniProt O15054); test: Inhibition of JMJD3 in human A375 cells assessed as reduction in decrease of the H3K27me2 level at 100 uM incubated for 24 hrs by Western blot analysis; format: cell-based
How it was run: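 A375 melanoma cells treated with 100 μM compound for 4 and 24 h, then lysed and run on SDS-PAGE. Western blot on nitrocellulose was probed with anti-H3K27me2 antibody.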

[9] = biological target: T1, Lysine-specific demethylase 6B; test: Inhibition of recombinant human JMJD3 expressed in baculovirus infected Sf9 cells at 25 uM using biotinylated histone H3 peptide as substrate incubated for 15 mins followed by substrate addition and measured after 60 mins by AlphaScreen assay relative to control
How it was run: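 JMJD3 demethylase activity measured by AlphaScreen with compound at 25 μM; means ± SEM, n = 3.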

A-375 [10] = test: Cell cycle arrest in human A375 cells assessed as accumulation at S phase at 20 uM incubated for 24 hrs by propidium iodide staining-based flow cytometry (reference value: 29.56%); format: functional; how it was run: as §1
[11] = biological target: T1, Lysine-specific demethylase 6B; test: Inhibition of recombinant human JMJD3 expressed in baculovirus infected Sf9 cells using biotinylated histone H3 peptide as substrate incubated for 15 mins followed by substrate addition and measured after 60 mins by AlphaScreen assay
A-375 [12] = test: Cell cycle arrest in human A375 cells assessed as accumulation at G2/M phase at 40 uM incubated for 24 hrs by propidium iodide staining-based flow cytometry (reference value: 10.81%); format: functional; how it was run: as §1
A-375 [13] = test: Cell cycle arrest in human A375 cells assessed as accumulation at G2/M phase at 80 uM incubated for 24 hrs by propidium iodide staining-based flow cytometry (reference value: 10.81%); format: functional; how it was run: as §1
A-375 [14] = test: Cell cycle arrest in human A375 cells assessed as accumulation at G2/M phase at 20 uM incubated for 24 hrs by propidium iodide staining-based flow cytometry (reference value: 10.81%); format: functional; how it was run: as §1
A-375 [15] = test: Cell cycle arrest in human A375 cells assessed as accumulation at G1 phase at 40 uM incubated for 24 hrs by propidium iodide staining-based flow cytometry (reference value: 59.63%); format: functional; how it was run: as §1
A-375 [16] = test: Cell cycle arrest in human A375 cells assessed as accumulation at G1 phase at 80 uM incubated for 24 hrs by propidium iodide staining-based flow cytometry (reference value: 59.63%); format: functional; how it was run: as §1
[17] = Apparent permeability of the compound in pH 7.4 phosphate buffer solution at 0.5 mM incubated for 24 hrs under gentle shaking condition by HPLC-UV detector based PAMPA assay; format: ADME
How it was run: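 Parallel artificial membrane permeability assay (PAMPA); apparent permeability (Papp) reported in cm/s.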

A-375 [18] = test: Antiproliferative activity against human A375 cells incubated for 24 hrs by propidium iodide staining based flow cytometric analysis; conditions: A-375, 24 h

T1 sequence (O15054 whole entry): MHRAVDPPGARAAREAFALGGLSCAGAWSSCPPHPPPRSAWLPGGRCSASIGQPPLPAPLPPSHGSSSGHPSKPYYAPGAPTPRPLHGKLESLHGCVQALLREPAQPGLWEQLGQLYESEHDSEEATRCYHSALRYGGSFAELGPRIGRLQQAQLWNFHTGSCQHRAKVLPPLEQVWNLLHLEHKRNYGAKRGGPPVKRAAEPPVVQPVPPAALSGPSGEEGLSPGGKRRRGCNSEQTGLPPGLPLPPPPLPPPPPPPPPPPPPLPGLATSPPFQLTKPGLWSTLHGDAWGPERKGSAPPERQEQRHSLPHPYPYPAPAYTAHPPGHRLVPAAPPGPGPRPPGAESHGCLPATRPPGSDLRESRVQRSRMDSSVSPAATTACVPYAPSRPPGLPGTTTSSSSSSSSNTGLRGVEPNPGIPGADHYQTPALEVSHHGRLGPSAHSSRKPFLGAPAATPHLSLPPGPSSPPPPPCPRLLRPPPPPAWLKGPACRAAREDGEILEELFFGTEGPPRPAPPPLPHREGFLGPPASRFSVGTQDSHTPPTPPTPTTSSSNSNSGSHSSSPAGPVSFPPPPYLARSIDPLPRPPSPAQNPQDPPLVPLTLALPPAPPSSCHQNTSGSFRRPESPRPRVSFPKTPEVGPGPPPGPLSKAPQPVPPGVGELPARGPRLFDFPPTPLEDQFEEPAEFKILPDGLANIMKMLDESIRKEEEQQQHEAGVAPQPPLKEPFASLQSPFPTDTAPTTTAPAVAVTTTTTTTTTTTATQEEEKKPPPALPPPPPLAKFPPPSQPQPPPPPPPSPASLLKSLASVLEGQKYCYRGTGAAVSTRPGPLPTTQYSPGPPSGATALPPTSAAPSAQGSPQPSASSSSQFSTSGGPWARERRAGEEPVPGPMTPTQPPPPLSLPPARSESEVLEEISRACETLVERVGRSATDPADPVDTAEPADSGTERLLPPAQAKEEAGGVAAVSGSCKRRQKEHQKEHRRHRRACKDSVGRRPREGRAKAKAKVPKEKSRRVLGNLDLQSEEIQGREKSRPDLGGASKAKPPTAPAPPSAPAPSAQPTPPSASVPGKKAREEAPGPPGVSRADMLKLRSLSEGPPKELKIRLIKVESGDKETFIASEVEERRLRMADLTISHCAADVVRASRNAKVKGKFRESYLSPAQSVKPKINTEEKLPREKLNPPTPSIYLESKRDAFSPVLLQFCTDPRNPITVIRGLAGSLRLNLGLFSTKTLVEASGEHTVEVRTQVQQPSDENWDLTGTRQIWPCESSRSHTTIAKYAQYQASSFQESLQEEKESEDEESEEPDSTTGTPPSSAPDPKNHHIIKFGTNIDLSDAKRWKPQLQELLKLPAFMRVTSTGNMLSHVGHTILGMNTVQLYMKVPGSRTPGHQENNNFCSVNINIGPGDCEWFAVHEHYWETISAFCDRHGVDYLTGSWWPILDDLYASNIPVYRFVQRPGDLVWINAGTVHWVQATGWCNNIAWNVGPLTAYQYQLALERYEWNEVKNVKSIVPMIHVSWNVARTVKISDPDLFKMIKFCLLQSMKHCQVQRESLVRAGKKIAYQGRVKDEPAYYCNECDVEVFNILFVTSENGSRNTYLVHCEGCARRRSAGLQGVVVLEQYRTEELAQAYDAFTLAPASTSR
Sequence of Lysine-specific demethylase 6A (O15550 whole entry): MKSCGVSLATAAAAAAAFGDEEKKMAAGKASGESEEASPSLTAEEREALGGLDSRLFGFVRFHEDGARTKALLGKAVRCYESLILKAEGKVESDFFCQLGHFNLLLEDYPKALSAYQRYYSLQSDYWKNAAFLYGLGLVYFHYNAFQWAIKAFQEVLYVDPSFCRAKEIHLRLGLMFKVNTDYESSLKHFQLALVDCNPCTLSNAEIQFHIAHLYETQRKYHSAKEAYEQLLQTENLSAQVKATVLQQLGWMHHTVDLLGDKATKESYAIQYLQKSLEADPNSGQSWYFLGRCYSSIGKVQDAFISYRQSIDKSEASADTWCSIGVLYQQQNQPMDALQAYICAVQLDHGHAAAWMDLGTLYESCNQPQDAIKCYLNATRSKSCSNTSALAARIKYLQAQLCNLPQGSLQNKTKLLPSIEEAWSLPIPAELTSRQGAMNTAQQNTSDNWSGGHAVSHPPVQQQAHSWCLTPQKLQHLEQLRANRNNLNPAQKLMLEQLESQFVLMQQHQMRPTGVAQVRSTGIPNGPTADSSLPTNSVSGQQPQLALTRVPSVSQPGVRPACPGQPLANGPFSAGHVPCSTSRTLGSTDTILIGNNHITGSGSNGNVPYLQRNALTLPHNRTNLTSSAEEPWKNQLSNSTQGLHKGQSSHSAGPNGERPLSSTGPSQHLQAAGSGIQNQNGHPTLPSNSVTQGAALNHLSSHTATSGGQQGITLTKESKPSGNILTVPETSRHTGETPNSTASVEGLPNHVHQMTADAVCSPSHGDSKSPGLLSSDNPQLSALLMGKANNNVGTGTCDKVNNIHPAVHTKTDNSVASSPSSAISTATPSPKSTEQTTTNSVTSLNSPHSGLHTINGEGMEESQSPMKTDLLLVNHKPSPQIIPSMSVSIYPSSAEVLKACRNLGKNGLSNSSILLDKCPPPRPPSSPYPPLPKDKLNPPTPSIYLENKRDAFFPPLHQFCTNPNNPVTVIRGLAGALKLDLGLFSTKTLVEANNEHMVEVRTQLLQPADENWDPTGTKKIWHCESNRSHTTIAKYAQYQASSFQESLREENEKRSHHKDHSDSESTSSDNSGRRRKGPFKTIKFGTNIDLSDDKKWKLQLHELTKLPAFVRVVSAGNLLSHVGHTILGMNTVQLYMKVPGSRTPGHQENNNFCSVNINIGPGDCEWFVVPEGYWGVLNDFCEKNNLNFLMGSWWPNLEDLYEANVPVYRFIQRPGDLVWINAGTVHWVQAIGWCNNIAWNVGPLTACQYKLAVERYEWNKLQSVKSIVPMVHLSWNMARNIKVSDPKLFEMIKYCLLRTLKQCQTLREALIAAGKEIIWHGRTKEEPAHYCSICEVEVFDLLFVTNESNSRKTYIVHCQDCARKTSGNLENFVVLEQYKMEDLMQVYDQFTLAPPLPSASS

IC50 [5]: 25.7 µM
inhibition [8]: Active
inhibition [9]: 90%
IC50 [11]: 1.2 µM
Papp at 24 h, 500 µM [17]: 9.12 nm/s
IC50 (A-375 [18]): 24.7 µM
Structure (SMILES): Oc1ccc(O)c(-c2nc3ccccc3o2)c1
Activity (A-375 [1]): 51.31%
Activity (A-375 [2]): 61.05%
Activity (A-375 [3]): 10%
Activity (A-375 [4]): 16.62%
Activity (A-375 [6]): 73.38%
Activity (A-375 [7]): 67.12%
Activity (A-375 [10]): 47.57%
Activity (A-375 [12]): 14.81%
Activity (A-375 [13]): 10.96%
Activity (A-375 [14]): 1.12%
Activity (A-375 [15]): 24.14%
Activity (A-375 [16]): 21.92%

inhibition [9]: 40%
Structure (SMILES): Oc1ccccc1-c1nc2ccccc2o1

inhibition [9]: 27%
Structure (SMILES): O=C(O)c1ccc(O)c(-c2nc3ccccc3o2)c1

More lines, now with the values behind:

Structure (SMILES): Oc1c(F)cc(F)cc1-c1nc2ccccc2o1
inhibition [9]: 20%

Structure (SMILES): Oc1ccccc1-c1nc2ccccc2s1
inhibition [9]: inactive

Structure (SMILES): COc1cc2c(cc1-c1nc3ccccc3o1)OCO2
inhibition [9]: inactive
